The values below come from ChEMBL document CHEMBL4177546, “Development of a Selective Inhibitor of Protein Arginine Deiminase 2” (J Med Chem, 2017).

Experiment [1] is filed under the species Homo sapiens. Kind of experiment: Selectivity ratio of Kinact/Ki for recombinant His6-tagged PAD1 (unknown origin) to Kinact/Ki for recombinant full length N-terminal GST-tagged human PAD4 expressed in Escherichia coli Rosetta cells. Put shortly:
(§1)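 Enzyme at 2.0 μM (PAD1, PAD2, PAD4) or 5.0 μM (PAD3) incubated at 37 °C with various inhibitor concentrations in 50 mM HEPES, 10 mM CaCl₂, 2 mM DTT, pH 7.6. Timed aliquots moved into substrate mix: 10 mM BAEE, or 10 mM BAA for PAD3. […] Selectivity ratios taken from these values.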

For experiment [2], the species on record is Homo sapiens. Kind of experiment: Selectivity ratio of Kinact/Ki for recombinant His6-tagged PAD3 (unknown origin) to Kinact/Ki for recombinant full length N-terminal GST-tagged human PAD4 expressed in Escherichia coli Rosetta cells. The gist of the method: as §1
For experiment [3], the species on record is Homo sapiens. Kind of experiment: Selectivity ratio of Kinact/Ki for recombinant human PAD2 expressed in Escherichia coli BL21(DE3)pLysS cells to Kinact/Ki for recombinant full length N-terminal GST-tagged human PAD4 expressed in Escherichia coli Rosetta cells. Put shortly: as §1
The species entered for experiment [4] is Homo sapiens. Kind of experiment: Selectivity ratio of Kinact/Ki for recombinant human PAD2 expressed in Escherichia coli BL21(DE3)pLysS to Kinact/Ki for recombinant His6-tagged PAD3 (unknown origin). The gist of the method:
as §1

On to `CCN1Cc2cccc(C(=O)N[C@@H](CCCNC(=N)CCl)c3nc4c(OC)cccc4[nH]3)c2C1=O`, for which the values for the Selectivity ratio in the experiment filed under Homo sapiens [1], in the experiment listed under Homo sapiens [2] and in the experiment listed under Homo sapiens [3] were 5, 1 and 2.3, respectively.
On the same counts, the results for `CCn1c([C@H](CCCNC(=N)CCl)NC(=O)c2cccc3c2C(=O)NC3)nc2ccccc21` are 10, 1.8 and 4.8.
On the same counts, the results for `CCN1Cc2cccc(C(=O)N[C@@H](CCCNC(=N)CCl)c3nc4cc(OC)ccc4n3CC)c2C1=O` are 21, 8.4 and 27.
`COc1ccc2c(c1)nc([C@H](CCCNC(=N)CCl)NC(=O)c1cccc3c1C(=O)NC3)n2C`: the Selectivity ratio came to 25 in the experiment filed under Homo sapiens [1], 2.4 in the experiment listed under Homo sapiens [2] and 10 in the experiment filed under Homo sapiens [3].
Turning to `CCN1Cc2cccc(C(=O)N[C@@H](CCCNC(=N)CF)c3nc4ccccc4n3C(C)C)c2C1=O`, the Selectivity ratio was 10 in the experiment listed under Homo sapiens [1], 3.4 in the experiment listed under Homo sapiens [2] and 22 in the experiment listed under Homo sapiens [3].
For the compound `Cn1c([C@H](CCCNC(=N)CF)NC(=O)c2ccccc2C(=O)O)nc2ccccc21`, the figures for the Selectivity ratio in the experiment filed under Homo sapiens [1], in the experiment filed under Homo sapiens [2] and in the experiment filed under Homo sapiens [3] were 40, 1.3 and 15, respectively.
For the compound `COc1cccc2[nH]c([C@H](CCCNC(=N)CF)NC(=O)c3cccc4c3C(=O)NC4)nc12`, the Selectivity ratio in the experiment listed under Homo sapiens [1] amounted to 42; in the experiment filed under Homo sapiens [2], 3.8; in the experiment filed under Homo sapiens [3], 8.
On the same counts, the results for `COc1cccc2c1nc([C@H](CCCNC(=N)CCl)NC(=O)c1cccc3c1C(=O)N(C1CC1)C3)n2C` are 4.7, 1.1 and 6.7.
In the case of `CCN1Cc2cccc(C(=O)N[C@@H](CCCNC(=N)CCl)c3nc4c(OC)cccc4n3CC)c2C1=O`, the results for the Selectivity ratio in the experiment filed under Homo sapiens [1], in the experiment listed under Homo sapiens [2] and in the experiment listed under Homo sapiens [3] were 31, 3.4 and 27, respectively.
On the same counts, the results for `CC(C)n1c([C@H](CCCNC(=N)CCl)NC(=O)c2ccccc2C(=O)O)nc2ccccc21` are 68, 3.8 and 38.
For `CCN1Cc2cccc(C(=O)N[C@@H](CCCNC(=N)CF)c3nc4c(OC)cccc4n3CC)c2C1=O`, the Selectivity ratio in the experiment filed under Homo sapiens [1] is 28; in the experiment listed under Homo sapiens [2], 2; in the experiment listed under Homo sapiens [3], 40.
Regarding `CCOc1cccc2c1nc([C@H](CCCNC(=N)CCl)NC(=O)c1cccc3c1C(=O)NC3)n2C`, the Selectivity ratio in the experiment filed under Homo sapiens [1] was found to be 24; in the experiment filed under Homo sapiens [2], 2.7; in the experiment filed under Homo sapiens [3], 30.
On the same counts, the results for `CCN1Cc2cccc(C(=O)N[C@@H](CCCNC(=N)CF)c3nc4cc(OC)ccc4n3CC)c2C1=O` are 28, 2.7 and 70.
On the same counts, the results for `Cn1c([C@H](CCCNC(=N)CCl)NC(=O)c2cccc3c2C(=O)NC3)nc2ccccc21` are 61, 2 and 3.1.
On to `CCn1c([C@H](CCCNC(=N)CF)NC(=O)c2cccc3c2C(=O)NC3)nc2cc(OC)ccc21`, for which the Selectivity ratio in the experiment filed under Homo sapiens [1] was found to be 24; in the experiment filed under Homo sapiens [2] it was 2.5; in the experiment filed under Homo sapiens [3], 50.
On the same counts, the results for `CC(C)n1c([C@H](CCCNC(=N)CF)NC(=O)c2ccccc2C(=O)O)nc2ccccc21` are 49, 4.4 and 54.
`COc1cccc2c1nc([C@H](CCCNC(=N)CCl)NC(=O)c1cccc3c1C(=O)N(C(C)C)C3)n2C`: the Selectivity ratio stood at 3.5 in the experiment listed under Homo sapiens [1], 1.2 in the experiment listed under Homo sapiens [2] and 4.1 in the experiment filed under Homo sapiens [3].
As to `CCn1c([C@H](CCCNC(=N)CF)NC(=O)c2ccccc2C(=O)O)nc2ccccc21`, the Selectivity ratio worked out at 39 in the experiment listed under Homo sapiens [1], 1.7 in the experiment listed under Homo sapiens [2], 31 in the experiment filed under Homo sapiens [3] and 18 in the experiment filed under Homo sapiens [4].
In the case of `COc1cccc2c1nc([C@H](CCCNC(=N)CCl)NC(=O)c1cccc3c1C(=O)N(C)C3)n2C`, the Selectivity ratio in the experiment listed under Homo sapiens [1] turned out to be 6.8; in the experiment listed under Homo sapiens [2], 2.2; in the experiment filed under Homo sapiens [3], 11.
In the case of `CCn1c([C@H](CCCNC(=N)CCl)NC(=O)c2cccc3c2C(=O)NC3)nc2c(OC)cccc21`, the values for the Selectivity ratio in the experiment filed under Homo sapiens [1], in the experiment listed under Homo sapiens [2] and in the experiment filed under Homo sapiens [3] were 50, 2.9 and 19, respectively.
On the same counts, the results for `CCn1c([C@H](CCCNC(=N)CCl)NC(=O)c2cccc3c2C(=O)NC3)nc2cc(OC)ccc21` are 21, 4.4 and 16.
On the same counts, the results for `CCN1Cc2cccc(C(=O)N[C@@H](CCCNC(=N)CCl)c3nc4ccccc4n3CC)c2C1=O` are 18, 2.1 and 14.
On to `CCN1Cc2cccc(C(=O)N[C@@H](CCCNC(=N)CCl)c3nc4cc(OC)ccc4n3C)c2C1=O`, for which the results for the Selectivity ratio in the experiment filed under Homo sapiens [1], in the experiment filed under Homo sapiens [2] and in the experiment listed under Homo sapiens [3] were 37, 9.3 and 32, respectively.
On the same counts, the results for `COc1cccc2[nH]c([C@H](CCCNC(=N)CCl)NC(=O)c3cccc4c3C(=O)NC4)nc12` are 30, 6.9 and 11.
Turning to `CCN1Cc2cccc(C(=O)N[C@@H](CCCNC(=N)CCl)c3nc4cc(OC)ccc4[nH]3)c2C1=O`, the Selectivity ratio is 7.8 in the experiment filed under Homo sapiens [1], 4.1 in the experiment listed under Homo sapiens [2] and 9.1 in the experiment listed under Homo sapiens [3].
As for `CCN1Cc2cccc(C(=O)N[C@@H](CCCNC(=N)CF)c3nc4c(OC)cccc4[nH]3)c2C1=O`, the Selectivity ratio in the experiment filed under Homo sapiens [1] came out at 107; in the experiment filed under Homo sapiens [2], 12; in the experiment listed under Homo sapiens [3], 32.
On the same counts, the results for `CCOc1cccc2c1nc([C@H](CCCNC(=N)CF)NC(=O)c1cccc3c1C(=O)N(CC)C3)n2C` are 8.9, 1 and 26.
On the same counts, the results for `CCOc1cccc2c1nc([C@H](CCCNC(=N)CCl)NC(=O)c1cccc3c1C(=O)N(CC)C3)n2C` are 12, 5.5 and 43.
On the same counts, the results for `CCN1Cc2cccc(C(=O)N[C@@H](CCCNC(=N)CCl)c3nc4ccccc4n3C(C)C)c2C1=O` are 11, 2 and 6.8.
Regarding `CCN1Cc2cccc(C(=O)N[C@@H](CCCNC(=N)CF)c3nc4cc(OC)ccc4[nH]3)c2C1=O`, the Selectivity ratio was found to be 4.4 in the experiment filed under Homo sapiens [1], 3.6 in the experiment filed under Homo sapiens [2] and 6.3 in the experiment listed under Homo sapiens [3].
On the same counts, the results for `CC(C)n1c([C@H](CCCNC(=N)CCl)NC(=O)c2cccc3c2C(=O)NC3)nc2ccccc21` are 27, 3.2 and 8.
Turning to `CCN1Cc2cccc(C(=O)N[C@@H](CCCNC(=N)CF)c3nc4ccccc4n3C)c2C1=O`, the results for the Selectivity ratio in the experiment filed under Homo sapiens [1], in the experiment listed under Homo sapiens [2] and in the experiment filed under Homo sapiens [3] were 6.1, 1.9 and 11, respectively.
